Screening data as filed in PubChem.
ERa coact pot: ER-alpha (human) coactivator binding potentiation; P03372; TR-FRET ERalpha-LBD/SRC-Cy5 coactivator binding, 2 h; 100 = basal binding, no effect; coactivator binding (% of control), % at 25.6 µM; 86,000 compounds, 1.3% hits; AID 639; in the data active = activity above about 200%;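 note: binding measured in presence of low estradiol as agonist stimulus; 0% = peptide alone without receptor and 100% = receptor with peptide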
ERa coact inh: ER-alpha (human) coactivator binding inhibition; 86,000 compounds, 1.7% hits; TR-FRET ER-alpha LBD / SRC-1 peptide, estradiol-bound; AID 629; inhibition, % at 25.6 µM; in the data active = inhibition above about 50%;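 note: 0% = receptor plus peptide control and 100% = peptide only without receptor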
RORa activator: RORA (human) activation | P35398 | CHO-K1 Gal4-RORA LBD luciferase reporter, luminescence; percent increase over mock-subtracted basal signal | activation, % at 10 µM | 65,000 compounds, 1.5% hits | AID 560;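 active = activation above the mean of all tested compounds plus 3 SD, cut at about 49% in these data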;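 note: 0% = DMSO-treated RORA cells and 100% = added signal equal to DMSO minus mock-transfected cells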
Pyk2 oligo antag: antagonists of human Pyk2 oligomerization; z-score (the deposit names both 25 µM and 10 µM); Q293 cells, Pyk2 FERM NanoBiT luminescence; active compounds read low; 99,000 compounds, 0.83% hits;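 active = Z-score of -3 or lower, scaled per plate to the spread of control and sample wells; inactive = z-score above -3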;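 note: negative z-score means lost luminescence so less FERM oligomerization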
ERb SRC1 inh: blocks coactivator binding to human estrogen receptor beta | inhibition, % at 25.6 µM | AID 633 | 86,000 compounds, 1.3% hits | Q92731 | TR-FRET ER-beta LBD / SRC1-Cy5 peptide binding; receptor agonist-loaded with 1 µM estradiol;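 active = compounds whose percent inhibition of the receptor-coactivator binding signal exceeds about 50% in the single-dose screen, limit read from the data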;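 note: 0% = receptor plus peptide wells without compound and 100% = peptide-only wells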
Target sequence (Q92731 whole entry, looked up, the tested form may be a part): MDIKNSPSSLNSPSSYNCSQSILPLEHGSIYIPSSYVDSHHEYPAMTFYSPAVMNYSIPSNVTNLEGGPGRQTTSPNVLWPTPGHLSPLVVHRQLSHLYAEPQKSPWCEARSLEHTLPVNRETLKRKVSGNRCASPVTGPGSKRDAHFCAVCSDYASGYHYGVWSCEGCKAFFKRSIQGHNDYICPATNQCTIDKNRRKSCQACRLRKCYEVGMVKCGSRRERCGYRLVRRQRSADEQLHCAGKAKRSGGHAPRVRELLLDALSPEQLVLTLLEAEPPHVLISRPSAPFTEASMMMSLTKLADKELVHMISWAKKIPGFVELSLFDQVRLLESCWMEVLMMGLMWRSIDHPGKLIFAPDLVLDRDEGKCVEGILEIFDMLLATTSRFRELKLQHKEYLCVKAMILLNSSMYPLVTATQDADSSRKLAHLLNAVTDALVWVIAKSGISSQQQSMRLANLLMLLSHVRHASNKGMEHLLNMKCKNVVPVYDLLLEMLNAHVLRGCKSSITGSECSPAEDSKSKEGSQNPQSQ
SF1 activator: activates the human nuclear receptor SF-1; activation, % at 10 µM; 65,000 compounds, 1.9% hits; CHO-K1 Gal4-SF-1 LBD luciferase reporter; % increase over DMSO SF-1-specific signal;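 active = activation above the mean activation of all tested compounds plus 3 SD, cut at about 50% in these data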
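Material: Gal4–SF-1 LBD one-hybrid luciferase reporter in CHO-K1 cells | Amount: 4,000 cells per well | Compound dosing: 10 µM single point, 1% DMSO | Schedule: 20 h compound treatment, 37 °C | Measured by: SteadyLite luciferase luminescence | Evaluation: Percent activation versus DMSO | Control set: DMSO-treated SF-1-transfected cells as negative, DMSO-treated mock-transfected cells lacking SF-1 as background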
* hit, by the source's call; x = not tested or not shown; [ ] = remark or other dose. A selection: hits, their analogues and other compounds. The true share with any hit is near 4.8%.

SMILES | ERa coact pot | ERa coact inh | RORa activator | Pyk2 oligo antag | ERb SRC1 inh | SF1 activator
COc1ccc(NC2=Nc3ccccc3CC2)cc1 | 108 | 6 | 63* | -0.26 | 6 | 58*
N#CC(C(=O)NCCc1ccccc1)c1nc2ccccc2nc1N1CCOCC1 (configuration not stated) | 168 | 75*[fluorescence artefact?] | -13 | -1 | 31 | -22
CN1C(=O)c2ccccc2Sc2ccc(NC(=O)NC3CC3)cc21 | 100 | 9 | -8 | -1.1 | -2 | -1
N#C/C(C(=O)c1ccccc1)=C1/CCCN1 | x | x | 0 | -0.23 | x | 15
Cn1c(=O)c2c(ncn2CCCNC2=CC(C)(C)CC(=O)C2)n(C)c1=O | 49 | 37 | 9 | x | 52* | -8
O=C(CN1CCC(n2nnc3cc(F)ccc32)CC1)NC1CC1 | 108 | 7 | -2 | -0.32 | -5 | 1
CC(=O)OC1CCC2(C)C(COc3ccc4ccc(=O)oc4c3)C(C)(O)CCC2C1(C)C (configuration not stated) | x | x | x | -3.3* | x | x
CC(Oc1ccc(C(C)(C)C)cc1)c1ccnc2nc(/N=C/N(C)C)nn12 (configuration not stated) | x | x | x | -0.99 | x | x
Cc1ccccc1S(=O)(=O)Nc1nc2ccccc2nc1N1CCOCC1 | 101 | -28 | -8 | -0.39 | -1 | 15
CCC(CC)C(=O)Nc1cc(C)c2c(=O)oc3ccccc3c2n1 | 98 | 7 | -3 | x | 8 | -11
Cc1c(C(=O)Nc2ccc3c(c2)OCCO3)sc2nc(-c3ccccc3)cn12 | 100 | -24 | -37 | -3.6* | -23 | -20
COc1cccc(-c2nnc(NC(=O)Cc3cccs3)s2)c1 | 129 | 63* | 34 | 2.1 | 50 | 0
FC(F)(F)c1cc(-c2ccccc2)nc(N2CCCCCC2)n1 | 104 | 18 | -6 | -0.11 | 15 | 2
C[C@]12CC[C@H]3C(=CCc4cc(O)ccc43)[C@@H]1CCC2=O | 206* | 16 | x | x | 13 | x
c1ccc(-c2cc(N3CCCCCC3)n[nH]2)cc1 | 98 | 4 | 70* | -1.1 | 2 | 42
CCOc1ccc(NS(=O)(=O)c2ccc(NC(=O)C3CCCO3)cc2)cc1 (configuration not stated) | 103 | 6 | x | 0.96 | 10 | x
O=C(Nc1ccccc1)c1ccc(S(=O)(=O)N2CCCCC2)cc1 | x | x | -2 | x | x | 12
Cc1cc[n+](-c2nc([O-])n(-c3ccccc3)c2C=O)cc1 | 107 | -21 | x | x | -7 | x
O=C(Nc1ccc2c(c1)OCO2)c1cccc(Cl)c1 | 108 | -4 | 30 | -0.25 | 9 | 67*
CN(C)C(=O)COc1ccc2ccc(=O)oc2c1 | 138 | 1 | 7 | -0.45 | -4 | 9
CC(C)Cc1cc(C(=O)Nc2sc3c(c2C#N)CCCC3)no1 | 72 | -3 | 41 | x | 2 | 15
Cc1ccc2nc(-c3cccnc3)oc2c1 | 109 | 1 | 50* | 0.37 | 2 | 33
CC(=O)c1cccc(NC(=O)C2CCN(S(C)(=O)=O)CC2)c1 | 118 | 8 | -16 | 0.44 | -1 | -20
CNc1ccc(Br)cc(C(=O)/C=C/c2cc(OC)ccc2OC)c1=O | 56 | 71*[fluorescence artefact?] | x | 0.28 | 65*[fluorescence artefact?] | x
O=C(c1cc(-c2cccs2)nc2ccccc12)N1CCN(S(=O)(=O)c2ccccc2)CC1 | 201*[fluorescence artefact?] | 1 | x | -0.47 | 17 | x
SMILES | ERa coact pot | ERa coact inh | RORa activator | Pyk2 oligo antag | ERb SRC1 inh | SF1 activator
Cn1c(SCC(=O)NCc2ccc3c(c2)OCO3)nc2scc(-c3cccs3)c2c1=O | 102 | 48 | -1 | -1.1 | 28 | -18
O=C(COC(=O)c1ccc(Br)o1)Nc1ccc(S(=O)(=O)N2CCCC2)cc1 | 105 | 6 | -15 | 1.8 | 4 | -5
Cc1ccc(C(=O)Nc2nc(-c3cccnc3)cs2)o1 | 59 | 48 | x | 0.04 | 51* | x
COc1ccc(S(=O)(=O)c2c(N)n(Cc3ccco3)c3nc4ccccc4nc23)cc1 | 37 | 83*[fluorescence artefact?] | -17 | 0.92 | 78*[fluorescence artefact?] | -15
O=C(CSc1nnc(-c2ccc(Cl)cc2)o1)N1CCN(c2ccccc2)CC1 | 50 | 73*[fluorescence artefact?] | -8 | x | 54* | 11
Brc1ccc(-c2nc(-c3cccnc3)no2)o1 | 122 | 2 | 28 | -0.61 | -4 | 66*
O=C(CCc1ccccc1)Nc1ccc(Cl)cn1 | 107 | 10 | 38 | 1.2 | 3 | 60*
CCOc1ccc(-c2nnn(CC(=O)Nc3cc(OC)ccc3OC)n2)cc1OCC | 116 | -25 | 16 | -0.62 | 8 | 16
O=C1c2ccccc2C(=O)N1CCc1csc(-c2cccc(F)c2)n1 | x | x | x | -1.3 | x | x
CCc1ccc2c(COC(=O)c3n[nH]c4ccccc34)cc(=O)oc2c1 | 161 | 32 | 28 | -0.77 | 18 | 58*
COc1ccc(-n2ncc3c(SCC(=O)N4CCN(c5ccccc5OC)CC4)ncnc32)cc1 | 98 | 30 | x | 0.63 | 18 | x
c1csc(CSc2nc3ccccc3s2)c1 | 72 | -5 | 45 | -0.71 | -5 | 52*
COc1ccc(N=c2scc(-c3ccc(S(=O)(=O)N4CCOCC4)cc3)n2CCCO)cc1 | 99 | -7 | -51 | x | -4 | -64
Cc1cc(=O)oc(C)c1C(=O)OCC(=O)c1ccc(Cl)cc1 | 106 | -10 | x | 0.17 | -6 | x
COc1cccc(-n2c(SCC(=O)N3CCCC3)nc3c([nH]c4ccccc43)c2=O)c1 | 285*[fluorescence artefact?] | 40 | 4 | x | 45 | -2
O=C(Nc1nc(-c2ccccc2)cs1)c1ccc(Br)o1 | x | x | 8 | 0.03 | x | 0
CCCC(=O)Nc1ccc(-c2nc3cc(C)c(C)cc3o2)cc1 | 168 | 69*[fluorescence artefact?] | 48 | 0.01 | 43 | 33
CNC(=O)N(C1=NCC(C)(C)S1)c1ccc(F)c(Cl)c1 | 98 | 6 | 7 | x | -13 | 24
CCOC(=O)C1CCN(C(=O)Nc2ccc3nc(-c4ccco4)c(-c4ccco4)nc3c2)CC1 | 31 | 96*[fluorescence artefact?] | -1 | -1.2 | 95*[fluorescence artefact?] | -4
O=C(Cc1cccs1)Nc1ccc(S(=O)(=O)Nc2ncccn2)cc1 | 22 | 88*[fluorescence artefact?] | 4 | -0.27 | 84* | 5
CCc1c(C)nc(SCC(=O)c2cccs2)c(C#N)c1C | 138 | 19 | x | -1.9 | 53* | x
CCCCNC(=O)c1cc2c(-c3ccc(Cl)cc3)nn(C)c2s1 | 128 | -6 | -14 | x | -7 | 11
CCOCCCNC(=O)c1ccc(CS(=O)(=O)Cc2ccccc2F)o1 | 96 | 5 | x | 0.3 | -9 | x
O=C1OC(c2ccc3c(c2)OCO3)N(C(=O)c2ccc(Cl)c(Cl)c2)c2ccccc21 (configuration not stated) | x | x | x | -3.2* | x | x
COc1ccc(NC(=O)NCc2ccccn2)cc1OC | 108 | -24 | -9 | 1 | -21 | 2
COc1ccccc1C1C(C(=O)c2cc3ccccc3o2)=C(O)C(=O)N1CCN1CCOCC1 (configuration not stated) | 107 | 9 | 19 | 0.12 | 12 | -2
N#Cc1c(Sc2ncc(C(F)(F)F)cc2Cl)nsc1C/C=N\OCc1c(F)cccc1Cl | 111 | -3 | x | -0.27 | -7 | x
